Data: ChEMBL document CHEMBL2163310, “Critical effect of peptide cyclization on the potency of peptide inhibitors against Dengue virus NS2B-NS3 protease” (J Med Chem, 2012)
Calls of active or inactive are those of the source. The rule behind the calls is not given here. Positions of bridges follow the written chain, without caps; N, C: chain ends. Residues, ends and D or L forms follow the SMILES beside them.

How the values were obtained:
[1] = Inhibition of Dengue Virus 2 NS2B-NS3 protease using Benzoyl-Nle-Lys-Arg-Arg-AMC as substrate incubated for 3 mins prior to substrate addition by fluorimetric analysis; design: species or system dengue virus type 2
Method in brief: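 Ki by Dixon plot (1/v vs inhibitor) at 33 and 66 μM substrate. Fluorescence ex 356/em 438 nm; triplicate means.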

[2] = Chemical stability at 16. 7 uM measured every 30 mins of 2.5 hrs in presence of Dengue Virus 2 NS2B-NS3 protease; type: physicochemical
[3] = Drug degradation assessed as compound activity lost at 6.7 uM measured every 30 mins of 2.5 hrs in presence of Dengue Virus 2 NS2B-NS3 protease; type: physicochemical; settings: Dengue virus 2, Dengue virus 2 NS2B-NS3 protease; read-out: Drug degradation
[4] = Drug degradation assessed as compound activity lost at 3.3 uM measured every 30 mins of 2.5 hrs in presence of Dengue Virus 2 NS2B-NS3 protease; type: physicochemical; settings: Dengue virus 2, Dengue virus 2 NS2B-NS3 protease; read-out: Drug degradation
[5] = Inhibition of trypsin using N-benzoyl-DL-arginine-p-nitroanilide as substrate by […] analysis
[6] = Chemical stability assessed as compound remaining after 4 hrs in presence of trypsin; type: physicochemical; settings: read-out: Stability
Method in brief: (§1)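 Peptide incubated with trypsin in 0.05 M Tris-HCl pH 7.8, 20 mM CaCl2 at 37 °C, or with cathepsin S in 50 mM NaAc pH 4.5, 25 mM NaCl, 5 mM DTT at room temperature. Digests analysed on HPLC C18 analytical column for remaining intact peptide.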

[7] = Chemical stability assessed as compound remaining after 4 hrs in presence of cathepsin S; type: physicochemical; method in brief: as §1
dengue virus type 2 = test: Inhibition of Dengue Virus 2 NS2B-NS3 protease using Benzoyl-Nle-Lys-Arg-Arg-AMC as substrate at 167 uM incubated for 3 mins prior to substrate addition by fluorimetric analysis
Method in brief: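 Enzyme preincubated with inhibitor for 3 min at 37 °C before adding Bz-Nle-Lys-Arg-Arg-AMC substrate. Residual activity read by fluorescence, excitation 356 nm, emission 438 nm. Triplicate measurements averaged.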

[8] = Chemical stability after 30 mins in presence of trypsin; type: physicochemical; settings: isolated protein, 0.5 h; method in brief: as §1

CC(C)C[C@@H]1NC(=O)[C@H](CCCCN)NC(=O)[C@H](Cc2ccc(O)cc2)NC(=O)CNC(=O)[C@@H]2CSSC[C@H](NC1=O)C(=O)N[C@@H](Cc1cnc[nH]1)C(=O)N1C[C@H](O)C[C@H]1C(=O)N[C@H](C(=O)O)CSSC[C@H](NC(=O)[C@@H](NC(=O)CNC(=O)[C@@H](N)CC(N)=O)C(C)C)C(=O)N2
Ki [1]: 9 µM

CC(C)C[C@@H]1NC(=O)[C@H](CCCCN)NC(=O)CNC(=O)CNC(=O)[C@@H](N)CSSC[C@@H](C(=O)O)NC1=O (H-CGGKLC-OH; disulfide 1-6)
Ki [1]: 15.1 µM

CC(C)C[C@@H]1NC(=O)CNC(=O)[C@H](Cc2ccc(O)cc2)NC(=O)CNC(=O)[C@@H](N)CSSC[C@@H](C(=O)O)NC1=O (H-CGYGLC-OH; disulfide 1-6)
Ki [1]: > 100 µM

NCCCC[C@@H]1NC(=O)[C@H](Cc2ccc(O)cc2)NC(=O)CNC(=O)[C@@H](N)CSSC[C@@H](C(=O)O)NC(=O)CNC1=O (H-CGYKGC-OH; disulfide 1-6)
Ki [1]: 12 µM

N=C(N)NCCC[C@@H]1NC(=O)[C@H](CCCCN)NC(=O)[C@H](Cc2ccc(O)cc2)NC(=O)CNC(=O)[C@@H](N)CSSC[C@@H](C(=O)O)NC1=O (H-CGYKRC-OH; disulfide 1-6)
Ki [1]: 5 µM

C[C@@H]1NC(=O)CNC(=O)[C@H](CO)NC(=O)[C@H](CCCCN)NC(=O)[C@H](CCCNC(=N)N)NC(=O)C(CCCCN)NC(=O)CNC1=O (single isomer, unassigned)
Ki [1]: 11.3 µM | Stability [2]: Stable

N=C(N)NCCC[C@@H]1NC(=O)C(CCCCN)NC(=O)CNC(=O)[C@@H](N)CSSC[C@@H](C(=O)O)NC(=O)[C@H](CO)NC(=O)[C@H](CCCCN)NC1=O (single isomer, unassigned)
metabolised at 2.5 h, 6.7 µM [3]: 50% | metabolised at 2.5 h, 3.3 µM [4]: 50% | Ki [1]: 1.4 µM | Ki [5]: > 100 µM

CC(C)C[C@@H]1NC(=O)[C@H](CCCCN)NC(=O)[C@H](CCCNC(=N)N)NC(=O)C(CCCCN)NC(=O)CNC(=O)[C@@H](N)CSSC[C@@H](C(=O)O)NC1=O (single isomer, unassigned)
metabolised at 2.5 h, 6.7 µM [3]: 50% | metabolised at 2.5 h, 3.3 µM [4]: 50% | Ki [1]: 2.5 µM

N=C(N)NCCC[C@@H]1NC(=O)C(CCCCN)NC(=O)CNC(=O)[C@@H](N)CSSC[C@@H](C(=O)O)NC(=O)[C@H](CCCNC(=N)N)NC1=O (single isomer, unassigned)
Ki [1]: 3.5 µM

C[C@@H]1NC(=O)[C@@H](CS)NC(=O)CNC(=O)[C@H](CO)NC(=O)[C@H](CCCCN)NC(=O)[C@H](CCCNC(=N)N)NC(=O)C(CCCCN)NC(=O)CNC1=O (single isomer, unassigned)
metabolised at 2.5 h, 3.3 µM [4]: 25% | remaining at 4 h [6]: 50% | Ki [1]: 2.2 µM | Stability [7]: Stable | Ki [5]: > 100 µM

CC(C)C[C@@H]1NC(=O)[C@H](CCCCN)NC(=O)C(Cc2ccc(O)cc2)NC(=O)CNC(=O)[C@@H](N)CSSC[C@@H](C(=O)O)NC1=O (single isomer, unassigned)
inhibition (dengue virus type 2): inactive | Ki [1]: 12.5 µM | Ki [5]: > 100 µM

H-CAGKRKSG-OH
Stability [8]: Stable | Ki [1]: 42 µM
